Reference: ChEMBL document CHEMBL4715833, “Design, synthesis, in-vitro, in-vivo and in-silico studies of pyrrolidine-2,5-dione derivatives as multitarget anti-inflammatory agents” (Eur J Med Chem, 2020)
Where a name gives a salt, the structure may show the parent alone.

Legend:
[1] = Inhibition of trypsin (unknown origin) using casein as substrate preincubated for 5 mins followed by substrate addition and measured after 20 mins; set-up: species or system Homo sapiens
Procedure, shortened: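 Trypsin 0.06 mg/ml in 20 mM Tris-HCl pH 7.4 with compound at 31.25–1000 µg/ml, 5 min at 37 °C. 0.8% (w/v) casein added, 20 min further, stopped with 70% perchloric acid. After centrifugation, supernatant absorbance read at 217 nm against buffer blank. % inhibition against control; IC50 from plot; three runs.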

[2] = biological target: T1, Prostaglandin G/H synthase 1 (Ovis aries, UniProt P05979); experiment: Inhibition of sheep COX1 using arachidonic acid as substrate preincubated for 5 mins followed by substrate addition and measured after 5 mins by UV-visible spectrophotometric method
T1 sequence (P05979 whole entry): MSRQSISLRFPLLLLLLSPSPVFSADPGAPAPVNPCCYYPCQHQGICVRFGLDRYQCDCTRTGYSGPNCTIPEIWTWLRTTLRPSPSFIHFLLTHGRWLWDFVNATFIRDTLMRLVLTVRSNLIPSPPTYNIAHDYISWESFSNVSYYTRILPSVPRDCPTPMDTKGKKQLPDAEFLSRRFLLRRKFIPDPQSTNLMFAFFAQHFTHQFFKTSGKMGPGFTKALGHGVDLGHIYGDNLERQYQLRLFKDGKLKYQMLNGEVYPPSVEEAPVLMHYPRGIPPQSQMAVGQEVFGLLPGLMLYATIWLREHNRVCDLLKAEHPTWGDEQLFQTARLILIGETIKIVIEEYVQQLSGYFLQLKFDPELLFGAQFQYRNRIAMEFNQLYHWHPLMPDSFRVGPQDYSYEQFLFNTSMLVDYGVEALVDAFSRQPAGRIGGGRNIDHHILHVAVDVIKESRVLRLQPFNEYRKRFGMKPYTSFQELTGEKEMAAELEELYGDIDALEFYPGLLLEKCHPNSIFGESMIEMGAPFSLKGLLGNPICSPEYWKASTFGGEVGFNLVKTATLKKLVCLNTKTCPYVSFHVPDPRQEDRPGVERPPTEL
Procedure, shortened: (§1)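 Enzymes activated for 5 min on ice with cofactor solution of 0.9 mM glutathione, hematin and 0.24 mM TMPD in 0.1 M Tris-HCl pH 8.0; COX-2 at 300 units/ml. Reaction started with 30 mM arachidonic acid stock, run 5 min, absorbance read at 570 nm. IC50 taken from inhibition-vs-concentration plots as means of three determinations. SI = IC50(COX-1)/IC50(COX-2).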

Homo sapiens = species: Homo sapiens; experiment: Selectivity index, ratio of IC50 for sheep COX1 to IC50 for recombinant human COX2 expressed in baculovirus infected Sf21 cells; procedure, shortened: as §1
[3] = biological target: T2, Polyunsaturated fatty acid 5-lipoxygenase (Homo sapiens, UniProt P09917); experiment: Inhibition of recombinant human 5LOX expressed in baculovirus infected Sf insect cells using linoleic acid as substrate preincubated for 5 mins followed by substrate addition
T2 sequence (P09917 whole entry): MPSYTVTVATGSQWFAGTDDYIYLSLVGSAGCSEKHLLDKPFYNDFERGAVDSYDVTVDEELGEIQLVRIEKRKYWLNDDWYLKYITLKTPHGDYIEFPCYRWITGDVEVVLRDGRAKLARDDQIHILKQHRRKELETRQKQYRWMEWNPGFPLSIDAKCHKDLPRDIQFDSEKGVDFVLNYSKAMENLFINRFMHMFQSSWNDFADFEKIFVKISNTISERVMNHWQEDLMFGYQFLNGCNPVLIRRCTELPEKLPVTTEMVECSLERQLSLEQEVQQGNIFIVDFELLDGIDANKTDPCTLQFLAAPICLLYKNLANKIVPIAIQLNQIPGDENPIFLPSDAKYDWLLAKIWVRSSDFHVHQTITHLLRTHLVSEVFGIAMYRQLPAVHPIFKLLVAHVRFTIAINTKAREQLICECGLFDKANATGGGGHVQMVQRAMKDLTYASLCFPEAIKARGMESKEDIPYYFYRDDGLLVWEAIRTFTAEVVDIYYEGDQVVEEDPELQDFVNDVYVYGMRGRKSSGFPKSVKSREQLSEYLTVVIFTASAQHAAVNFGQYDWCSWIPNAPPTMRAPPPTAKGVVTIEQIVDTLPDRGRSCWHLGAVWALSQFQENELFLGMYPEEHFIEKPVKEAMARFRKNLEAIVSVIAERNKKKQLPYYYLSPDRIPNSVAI

Mus musculus [4] = experiment: Antiinflammatory activity in PGE2-induced paw edema in Balb/c mouse assessed as inhibition of paw edema at 50 mg/kg, ip administered 1 hr prior to PGE2 challenge and measured up to 5 hrs relative to control; format: functional; details: time 2-6 hrs
Procedure, shortened: (§2)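 BALB/c mice of either sex (30–35 g), 8 per group, dosed i.p. with 10% DMSO, reference drug or compound (100 mg/kg). After 1 h, subplantar irritant: PGE2 0.01 µg/ml, bradykinin 20 µg/ml, histamine 0.1 ml of 1 mg/ml, or leukotriene 10 µg/ml.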

Mus musculus [5] = experiment: Antiinflammatory activity against carrageenan-induced paw edema in Swiss mouse assessed as inhibition of paw edema at 100 mg/kg administered 30 mins prior to carrageenan challenge and measured after 1 hr by […]-method (reference value: 7.66 +/- 3.753%); format: functional; details: 1.5 h, time 90 min
Mus musculus [6] = experiment: Antiinflammatory activity against carrageenan-induced paw edema in Swiss mouse assessed as inhibition of paw edema at 100 mg/kg administered 30 mins prior to carrageenan challenge and measured after 2 hrs by […]-method (reference value: 7.39 +/- 2.475%); format: functional; details: time 2.5 hrs
Mus musculus [7] = experiment: Antiinflammatory activity against carrageenan-induced paw edema in Swiss mouse assessed as inhibition of paw edema at 100 mg/kg administered 30 mins prior to carrageenan challenge and measured after 3 hrs by […]-method (reference value: 11.41 +/- 3.069%); format: functional; details: time 3.5 hrs
Mus musculus [8] = experiment: Antiinflammatory activity against carrageenan-induced paw edema in Swiss mouse assessed as inhibition of paw edema at 100 mg/kg administered 30 mins prior to carrageenan challenge and measured after 4 hrs by […]-method (reference value: 14.46 +/- 1.568%); format: functional; details: time 4.5 hrs
Mus musculus [9] = experiment: Antiinflammatory activity against carrageenan-induced paw edema in Swiss mouse assessed as inhibition of paw edema at 100 mg/kg administered 30 mins prior to carrageenan challenge and measured after 5 hrs by […]-method (reference value: 7.31 +/- 3.204%); format: functional; details: time 5.5 hrs
Mus musculus [10] = experiment: Antiinflammatory activity in leukotriene-induced paw edema in Balb/c mouse assessed as inhibition of paw edema at 25 mg/kg, ip administered 1 hr prior to leukotriene challenge and measured after 3 hrs relative to control; format: functional; procedure, shortened: as §2
[11] = Antiinflammatory activity assessed as inhibition of heat-induced albumin denaturation preincubated for 20 mins followed by heating at 51 degC and measured after 3 mins by UV-vis spectrophotometric method
Mus musculus [12] = experiment: Antiinflammatory activity in histamine-induced paw edema in Balb/c mouse assessed as inhibition of paw edema at 1 mg/kg, ip administered 1 hr prior to histamine challenge and measured after 1 hr relative to control; format: functional; details: time 2 hrs; procedure, shortened: as §2

IC50 [1] | IC50 [2] | IC50 [3] | SMILES | Ratio IC50 (Homo sapiens) | further results
42.7 µM |  |  | O=C(O)Cc1ccccc1Nc1c(Cl)cccc1Cl [DICLOFENAC] |  | 
13.4 µM | 43.7 µM | 0.81 µM | NS(=O)(=O)c1ccc(N2C(=O)CC(CC(=O)c3ccccn3)C2=O)cc1 (centres undefined) | 4.88 | 
 | 49.1 µM | 16.1 µM | NS(=O)(=O)c1ccc(N2C(=O)CC(C3CCCCCC3=O)C2=O)cc1 (centres undefined) | 2.36 | 
88.7 µM | 39.3 µM | 53.4 µM | CC(=O)C(C)(C)C1CC(=O)N(c2ccccc2)C1=O (centres undefined) | 0.73 | 
 | 43.4 µM | 21.3 µM | NS(=O)(=O)c1ccc(N2C(=O)CC(C3CCCCC3=O)C2=O)cc1 (centres undefined) | 2.04 | 
 |  |  | Cc1ccc(-c2cc(C(F)(F)F)nn2-c2ccc(S(N)(=O)=O)cc2)cc1 [CELECOXIB] |  | inhibition in vivo at 50 mg/kg (Mus musculus [4]): 65.9%
63.1 µM | 65.6 µM | 18.4 µM | O=C1CCCCCC1C1CC(=O)N(c2ccccc2)C1=O (centres undefined) | 1.66 | 
45.6 µM | 48.7 µM | 5.29 µM | NS(=O)(=O)c1ccc(N2C(=O)CC(CC(=O)c3ccccc3)C2=O)cc1 (centres undefined) | 11.5 | 
21.5 µM | 68.8 µM | 12.6 µM | NS(=O)(=O)c1ccc(N2C(=O)CC(CC(=O)c3ccc(Cl)cc3)C2=O)cc1 (centres undefined) | 10.9 | 
77.1 µM | 53 µM | 69.2 µM | CC1CCC(=O)C(C2CC(=O)N(c3ccccc3)C2=O)C1 (centres undefined) | 0.93 | 
63.5 µM | 51.5 µM | 56.2 µM | CC1CCC(=O)C(C2CC(=O)N(Cc3ccccc3)C2=O)C1 (centres undefined) | 2.35 | 
99.9 µM | 186 µM | 130 µM | O=C1CCCCC1C1CC(=O)N(c2ccc(Br)cc2)C1=O (centres undefined) | 1.64 | 
66.3 µM | 65.6 µM | 78.3 µM | O=C1CCCCC1C1CC(=O)N(c2ccccc2)C1=O (centres undefined) | 1.45 | 
117 µM | 48.9 µM | 26.8 µM | O=C1CCOCC1C1CC(=O)N(c2ccccc2)C1=O (centres undefined) | 0.86 | 
 |  |  | CC(=O)Oc1ccccc1C(=O)O [ASPIRIN] |  | inhibition in vivo at 100 mg/kg (Mus musculus [5]): 47.5%; inhibition in vivo at 100 mg/kg (Mus musculus [6]): 54.6%; inhibition in vivo at 100 mg/kg (Mus musculus [7]): 53.3%; inhibition in vivo at 100 mg/kg (Mus musculus [8]): 56.9%; inhibition in vivo at 100 mg/kg (Mus musculus [9]): 57.6%; inhibition in vivo at 25 mg/kg (Mus musculus [10]): 77.4%
14.9 µM | 39.2 µM | 4.74 µM | COc1ccc(C(=O)CC2CC(=O)N(c3ccc(S(N)(=O)=O)cc3)C2=O)cc1 (centres undefined) | 18.7 | IC50 [11]: 24.9 µM
151 µM | 33.3 µM | 62.4 µM | CC(=O)CC1CC(=O)N(c2ccccc2)C1=O (centres undefined) | 0.52 | 
85.5 µM | 30.3 µM | 98.5 µM | O=C1CCCC1C1CC(=O)N(c2ccccc2)C1=O (centres undefined) | 0.58 | IC50 [11]: 97.2 µM
 |  |  | CN(C)CCC(c1ccc(Cl)cc1)c1ccccn1 (centres undefined) [CHLORPHENIRAMINE MALEATE] |  | inhibition in vivo at 1 mg/kg (Mus musculus [12]): 71.8%
